# How the values were obtained:
# mice [1] = format: in vivo, mice (Balb/c and C57BL/6); settings: 10mg/kg/day, 3-4 weeks; for Skin pigmentation (visual): mice, drug powder feed diet; for Skin pigmentation (OD values, 480nm and 535nm filters): mouse ears, n=3, p<0.01 vs untreated
# Summary of the method: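 Balb/c and C57BL/6 mice, 4-5 weeks old, fed ad libitum a drug powder diet targeting an oral dose equivalent of 10mg/kg/day for 3-4 weeks; untreated mice as controls. Ears were photographed by phone camera through single-band bandpass filters (480, 535, 623nm), flash/HDR off, no editing filters. Reflectance was quantified by image analysis (drug powder n=7, untreated n=3); one-way ANOVA, Tukey's HSD.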
# [2] = In vitro assay for HCl salt precipitation in simulated lysosomal conditions; format: physicochemical; settings: for Solubility behaviour in solution A (no chloride): compared with DMSO; for Precipitates by brightfield and Cy5 fluorescence microscopy in solution B: pH 4.5, 100mM chloride
# Summary of the method: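 Lysosome-mimic buffers: 10mM sodium acetate pH 4.5 with 10mM CTAB (Solution A), plus 100mM NaCl (Solution B). A 7mM DMSO stock was added 1:100 into each buffer and shaken 2.5 h at varying speeds. Absorbance at 285nm was read against a buffer-plus-DMSO baseline; a decrease was taken as precipitation. Precipitate was imaged by brightfield and Cy5 fluorescence microscopy.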
# mice [3] = assay: Multi-parameter microscopic imaging of tissue cryosections for CLDIs; format: in vivo, mice (Balb/c and C57BL/6); settings: 10mg/kg/day, 3-4 weeks
# Summary of the method: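 Mice (4-5 weeks old) received a 10mg/kg/day-equivalent drug diet for 3-4 weeks, then were CO2-euthanized. Liver, spleen and ears were washed in cold PBS, embedded in OCT, frozen at -80°C and cryosectioned at 5 μm. Sections were imaged by brightfield, Cy5 fluorescence and LC-PolScope polarization (dichroism, 623nm-filtered illumination) and compared with untreated tissue.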
# [4] = LogP and LogD determination, 1-octanol/phosphate buffer partitioning; format: physicochemical
# Summary of the method: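 Shake-flask partitioning in phosphate buffer pH 3/1-octanol 1:1 (v/v) at 25°C, thermostatted water bath, magnetic stirring for 24 h to equilibrate. Compound was introduced in organic solvent at maximum solubility. Both layers were assayed spectrophotometrically at 285nm against a standard curve. The apparent partition coefficient was converted to LogP and LogD (pH 7.4) by published equations.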
# [5] = ref Baik et al., 2013; cited from earlier work
# [6] = Quantification of CFZ in tissues of treated mice; format: in vivo, mice (Balb/c and C57BL/6); settings: 10mg/kg/day oral, 3-4 weeks
# Summary of the method: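 4–5-week-old mice fed the test compound ad libitum in powdered chow; liver, spleen and ears (skin) harvested and rinsed in cold PBS. Tissue homogenized (sonication, or mechanical for ear) in RIPA with protease inhibitors, spun 15000 rpm, 4°C, 5 min. Supernatant extracted with xylenes, then 9M H2SO4 (each triplicate). A540−A750 against a 9M H2SO4 standard curve, normalized to organ weight.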
# patients = settings: leprosy or MDR-TB patients; ref Maia et al., 2013, Tang et al., 2015; cited from earlier work
# [7] = pH 4.5, 10 mM CTAB, 100mM chloride
Compound,Skin pigmentation (visual) (mice [1]),"Skin pigmentation (OD values, 480nm and 535nm filters) (mice [1])","Precipitation as hydrochloride salt in solution B [2, 7]","Solubility behaviour in solution A (no chloride) ([2]; pH 4.5, 10 mM CTAB)",Precipitates by brightfield and Cy5 fluorescence microscopy in solution B [2],"CLDIs accumulation in all tissues (mice [3]; liver, spleen, skin)","LogP ([4]; 1-octanol/phosphate buffer pH 3, 25°C, 24 hours, mean, n=3)","LogD @ pH 7.4 ([4]; pH 7.4, from the apparent partition coefficient, 25°C, mean, n=3)",Concentration found in adipose tissue [5] [mgCFZ/gFat],"Tissue concentration of the drug in skin ([6]; n=3, mean ± SD) [mg/g]","Tissue concentration of the drug in liver ([6]; n=4, mean ± SD) [mg/g]","Tissue concentration of the drug in spleen ([6]; n=4, mean ± SD) [mg/g]","Decrease in absorbance (285nm) in solution B [2, 7] [fold]",CLDIs in skin sections (mice [3]),"CLDIs in liver and spleen (mice [3]; brightfield, fluorescence, diattenuation)","logP at 24 h ([4]; 1-octanol/phosphate buffer 1:1 (v/v), pH 3)","logD at 24 h ([4]; 1-octanol/phosphate buffer, pH 7.4)",Patients with skin pigmentation (patients)
OCCN=c1cc2n(-c3ccc(Cl)cc3)c3ccccc3nc-2cc1Nc1ccc(Cl)cc1 [compound 568],visually evident,identical level of pigmentation as CFZ treated mice,remains in solution,remained soluble,no precipitates were observed,no evidence of CLDIs accumulation,6.69 ^2,5.42 ^3,,,,,,,,,,
"CC(C)/N=c1\cc2n(-c3ccc(Cl)cc3)c3ccccc3nc-2cc1Nc1ccc(Cl)cc1 [CFZ, Clofazimine]",visually evident,significantly higher than the untreated group,precipitates out as hydrochloride salt,remained soluble,precipitates as a HCl salt form,,,,0.74,0.16 ± 0.04,2.37 ± 0.62,4.34 ± 0.41,4,did not contain CLDIs,CLDIs were observed,7.66,5.76,more than 94%
